# Assay results taken from ChEMBL document CHEMBL4024771, “Optimization of Orally Bioavailable Enhancer of Zeste Homolog 2 (EZH2) Inhibitors Using Ligand and Property-Based Design Strategies: Identification of Development Candidate …” (J Med Chem, 2018).
# Test system: not listed separately
# Experiment: Intrinsic clearance in human liver microsomes assessed per mg protein at 1 uM preincubated for 10 mins followed by NADPH addition measured after 45 mins by LC-MS/MS analysis
# Assay type: ADME, microsome
# Conditions: liver microsomes, read-out: CLH
# Outline: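 Test compound (1 μM) with pooled liver microsomes (0.8 mg/mL protein) in 100 mM potassium phosphate pH 7.4, 10 min preincubation, started with 2 mM NADPH, 45 min at 37 °C, in triplicate. Samples quenched with cold methanol containing buspirone internal standard, analysed by LC−MS/MS. CLint derived from t1/2 of parent loss (log-linear slope).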
row,SMILES,microsomal CLint at 1 µM [µL/min/mg]
1,COc1cc(C)[nH]c(=O)c1CN1CCc2c(Cl)cc([C@H](O)C3COC3)c(Cl)c2C1=O,< 8
2,COc1cc(C)[nH]c(=O)c1CN1CCc2c(Cl)cc([C@@H](OC)C3COC3)c(Cl)c2C1=O,17
3,Cc1cc(C)c(CN2CCc3c(Cl)cc([C@@H](CO)[C@H]4CCCO4)c(Cl)c3C2=O)c(=O)[nH]1,43
4,Cc1cc(C)c(CN2CCc3c(Cl)cc([C@@H](CO)[C@@H]4CCOC4)c(Cl)c3C2=O)c(=O)[nH]1,25.3
5,Cc1cc(C)c(CN2CCc3c(Cl)cc([C@H](CO)[C@@H]4CCCO4)c(Cl)c3C2=O)c(=O)[nH]1,37.6
6,COc1cc(C)[nH]c(=O)c1CN1CCc2c(Cl)cc([C@@H](O)C3COC3)c(Cl)c2C1=O,< 7
7,Cc1cc(C)c(CN2CCc3c(Cl)cc([C@H](CO)[C@H]4CCOC4)c(Cl)c3C2=O)c(=O)[nH]1,21.3
8,Cc1cc(C)c(CN2CCc3c(Cl)cc([C@@H](C)CO)c(Cl)c3C2=O)c(=O)[nH]1,12.4
9,COc1cc(C)[nH]c(=O)c1CN1CCc2c(Cl)cc(-c3c(C)noc3C)c(Cl)c2C1=O,70
10,Cc1cc(C)c(CN2CCc3c(Cl)cc([C@H](CO)[C@H]4CCCO4)c(Cl)c3C2=O)c(=O)[nH]1,51.6
11,Cc1cc(C)c(CN2CCc3c(Cl)cc([C@@H](CO)[C@@H]4CCCO4)c(Cl)c3C2=O)c(=O)[nH]1,70.3

# Target: Histone-lysine N-methyltransferase EZH2 (Homo sapiens, UniProt Q15910, Y641N)
# Experiment: Inhibition of EZH2 Y641N mutant (unknown origin) using oligonucleosomes as substrate after 60 mins in presence of [3H]SAM by scintillation counting analysis
# Conditions: not given
# Histone-lysine N-methyltransferase EZH2 (Homo sapiens, UniProt Q15910, Y641N), sequence (Q15910 whole entry Y641N): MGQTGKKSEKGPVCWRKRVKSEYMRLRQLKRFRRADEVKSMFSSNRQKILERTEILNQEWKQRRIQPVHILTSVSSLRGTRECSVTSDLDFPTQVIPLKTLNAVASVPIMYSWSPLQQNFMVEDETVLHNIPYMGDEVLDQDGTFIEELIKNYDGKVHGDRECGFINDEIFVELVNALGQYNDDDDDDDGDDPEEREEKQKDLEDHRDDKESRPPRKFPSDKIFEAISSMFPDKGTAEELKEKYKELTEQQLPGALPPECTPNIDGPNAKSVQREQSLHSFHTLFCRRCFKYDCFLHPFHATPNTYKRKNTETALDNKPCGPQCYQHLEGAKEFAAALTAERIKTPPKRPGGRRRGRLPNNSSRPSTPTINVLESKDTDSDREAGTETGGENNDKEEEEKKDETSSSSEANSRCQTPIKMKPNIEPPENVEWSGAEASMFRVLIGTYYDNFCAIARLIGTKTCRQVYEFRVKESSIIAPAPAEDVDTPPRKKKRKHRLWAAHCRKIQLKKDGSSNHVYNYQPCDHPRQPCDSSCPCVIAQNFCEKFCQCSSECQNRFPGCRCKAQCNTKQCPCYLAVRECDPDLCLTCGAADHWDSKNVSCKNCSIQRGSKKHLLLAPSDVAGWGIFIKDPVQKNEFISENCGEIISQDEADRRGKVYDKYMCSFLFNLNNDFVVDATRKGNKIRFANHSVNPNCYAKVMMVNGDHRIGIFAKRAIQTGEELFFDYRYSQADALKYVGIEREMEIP
row,SMILES,Ki [nM]
1,COc1cc(C)[nH]c(=O)c1CN1CCc2c(Cl)cc([C@H](O)C3COC3)c(Cl)c2C1=O,1.5
2,COc1cc(C)[nH]c(=O)c1CN1CCc2c(Cl)cc([C@@H](OC)C3COC3)c(Cl)c2C1=O,16
3,Cc1cc(C)c(CN2CCc3c(Cl)cc([C@@H](CO)[C@H]4CCCO4)c(Cl)c3C2=O)c(=O)[nH]1,110
4,Cc1cc(C)c(CN2CCc3c(Cl)cc([C@@H](CO)[C@@H]4CCOC4)c(Cl)c3C2=O)c(=O)[nH]1,1260
5,Cc1cc(C)c(CN2CCc3c(Cl)cc([C@H](CO)[C@@H]4CCCO4)c(Cl)c3C2=O)c(=O)[nH]1,10
6,COc1cc(C)[nH]c(=O)c1CN1CCc2c(Cl)cc([C@@H](O)C3COC3)c(Cl)c2C1=O,1500
7,Cc1cc(C)c(CN2CCc3c(Cl)cc([C@H](CO)[C@H]4CCOC4)c(Cl)c3C2=O)c(=O)[nH]1,0.24
8,Cc1cc(C)c(CN2CCc3c(Cl)cc([C@@H](C)CO)c(Cl)c3C2=O)c(=O)[nH]1,260
9,COc1cc(C)[nH]c(=O)c1CN1CCc2c(Cl)cc(-c3c(C)noc3C)c(Cl)c2C1=O,0.15
10,Cc1cc(C)c(CN2CCc3c(Cl)cc([C@H](CO)[C@H]4CCCO4)c(Cl)c3C2=O)c(=O)[nH]1,8
11,Cc1cc(C)c(CN2CCc3c(Cl)cc([C@@H](CO)[C@@H]4CCCO4)c(Cl)c3C2=O)c(=O)[nH]1,135

# Test system: not listed separately
# Experiment: Kinetic solubility of the compound
# Assay type: physicochemical
# Conditions: read-out: Kinetic_solubility
row,SMILES,solubility kinetic [µM]
1,COc1cc(C)[nH]c(=O)c1CN1CCc2c(Cl)cc([C@H](O)C3COC3)c(Cl)c2C1=O,234
2,COc1cc(C)[nH]c(=O)c1CN1CCc2c(Cl)cc([C@@H](OC)C3COC3)c(Cl)c2C1=O,543
3,Cc1cc(C)c(CN2CCc3c(Cl)cc([C@@H](CO)[C@H]4CCCO4)c(Cl)c3C2=O)c(=O)[nH]1,576
4,Cc1cc(C)c(CN2CCc3c(Cl)cc([C@@H](CO)[C@@H]4CCOC4)c(Cl)c3C2=O)c(=O)[nH]1,537
5,Cc1cc(C)c(CN2CCc3c(Cl)cc([C@H](CO)[C@@H]4CCCO4)c(Cl)c3C2=O)c(=O)[nH]1,400
6,COc1cc(C)[nH]c(=O)c1CN1CCc2c(Cl)cc([C@@H](O)C3COC3)c(Cl)c2C1=O,582
7,Cc1cc(C)c(CN2CCc3c(Cl)cc([C@H](CO)[C@H]4CCOC4)c(Cl)c3C2=O)c(=O)[nH]1,570
8,Cc1cc(C)c(CN2CCc3c(Cl)cc([C@@H](C)CO)c(Cl)c3C2=O)c(=O)[nH]1,143
9,COc1cc(C)[nH]c(=O)c1CN1CCc2c(Cl)cc(-c3c(C)noc3C)c(Cl)c2C1=O,384
10,Cc1cc(C)c(CN2CCc3c(Cl)cc([C@H](CO)[C@H]4CCCO4)c(Cl)c3C2=O)c(=O)[nH]1,430
11,Cc1cc(C)c(CN2CCc3c(Cl)cc([C@@H](CO)[C@@H]4CCCO4)c(Cl)c3C2=O)c(=O)[nH]1,550

# Test system: KARPAS-422
# Experiment: Antiproliferative activity against human KARPAS422 cells after 72 hrs by resazurin assay
# Assay type: functional, cell-based
# Conditions: Homo sapiens, KARPAS-422, 72 h
row,SMILES,IC50 [nM]
1,COc1cc(C)[nH]c(=O)c1CN1CCc2c(Cl)cc([C@H](O)C3COC3)c(Cl)c2C1=O,108
2,COc1cc(C)[nH]c(=O)c1CN1CCc2c(Cl)cc([C@@H](OC)C3COC3)c(Cl)c2C1=O,467
3,Cc1cc(C)c(CN2CCc3c(Cl)cc([C@@H](CO)[C@H]4CCCO4)c(Cl)c3C2=O)c(=O)[nH]1,535
4,Cc1cc(C)c(CN2CCc3c(Cl)cc([C@@H](CO)[C@@H]4CCOC4)c(Cl)c3C2=O)c(=O)[nH]1,3950
5,Cc1cc(C)c(CN2CCc3c(Cl)cc([C@H](CO)[C@@H]4CCCO4)c(Cl)c3C2=O)c(=O)[nH]1,57
6,COc1cc(C)[nH]c(=O)c1CN1CCc2c(Cl)cc([C@@H](O)C3COC3)c(Cl)c2C1=O,10600
7,Cc1cc(C)c(CN2CCc3c(Cl)cc([C@H](CO)[C@H]4CCOC4)c(Cl)c3C2=O)c(=O)[nH]1,15
8,Cc1cc(C)c(CN2CCc3c(Cl)cc([C@@H](C)CO)c(Cl)c3C2=O)c(=O)[nH]1,1500
9,COc1cc(C)[nH]c(=O)c1CN1CCc2c(Cl)cc(-c3c(C)noc3C)c(Cl)c2C1=O,27
10,Cc1cc(C)c(CN2CCc3c(Cl)cc([C@H](CO)[C@H]4CCCO4)c(Cl)c3C2=O)c(=O)[nH]1,63
11,Cc1cc(C)c(CN2CCc3c(Cl)cc([C@@H](CO)[C@@H]4CCCO4)c(Cl)c3C2=O)c(=O)[nH]1,1220

# Test system: not listed separately
# Experiment: Passive permeability in MDCK cells at 2 uM after 90 mins by LC-MS/MS analysis
# Assay type: ADME, cell-based, Canis lupus familiaris
# Conditions: dog, MDCK; read-out: permeability
# Outline: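 Low-efflux MDCK cells (MDCK-LE) on 96-well inserts, used on day 4. Monodirectional transport of 2 μM drug in transport buffer with 0.1% DMSO at 37 °C. Donor and receiver sampled at 0 and 90 min for LC−MS/MS. Donor pH 6.5 and 7.4, receiver pH 7.4.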
row,SMILES,"Papp at […], 2 µM [×10⁻⁶ cm/s]"
1,COc1cc(C)[nH]c(=O)c1CN1CCc2c(Cl)cc([C@H](O)C3COC3)c(Cl)c2C1=O,0.7
2,COc1cc(C)[nH]c(=O)c1CN1CCc2c(Cl)cc([C@@H](OC)C3COC3)c(Cl)c2C1=O,6.8
3,Cc1cc(C)c(CN2CCc3c(Cl)cc([C@@H](CO)[C@H]4CCCO4)c(Cl)c3C2=O)c(=O)[nH]1,8.5
4,Cc1cc(C)c(CN2CCc3c(Cl)cc([C@@H](CO)[C@@H]4CCOC4)c(Cl)c3C2=O)c(=O)[nH]1,3
5,Cc1cc(C)c(CN2CCc3c(Cl)cc([C@H](CO)[C@@H]4CCCO4)c(Cl)c3C2=O)c(=O)[nH]1,14.6
6,COc1cc(C)[nH]c(=O)c1CN1CCc2c(Cl)cc([C@@H](O)C3COC3)c(Cl)c2C1=O,1.2
7,Cc1cc(C)c(CN2CCc3c(Cl)cc([C@H](CO)[C@H]4CCOC4)c(Cl)c3C2=O)c(=O)[nH]1,2.9
8,Cc1cc(C)c(CN2CCc3c(Cl)cc([C@@H](C)CO)c(Cl)c3C2=O)c(=O)[nH]1,15
9,COc1cc(C)[nH]c(=O)c1CN1CCc2c(Cl)cc(-c3c(C)noc3C)c(Cl)c2C1=O,11
10,Cc1cc(C)c(CN2CCc3c(Cl)cc([C@H](CO)[C@H]4CCCO4)c(Cl)c3C2=O)c(=O)[nH]1,4.1
11,Cc1cc(C)c(CN2CCc3c(Cl)cc([C@@H](CO)[C@@H]4CCCO4)c(Cl)c3C2=O)c(=O)[nH]1,4.3

# Test system: not listed separately
# Experiment: Lipophilicity, log D of the compound at pH 7.4
# Conditions: buffer, pH 7.4, logD
row,SMILES,logD
1,COc1cc(C)[nH]c(=O)c1CN1CCc2c(Cl)cc([C@H](O)C3COC3)c(Cl)c2C1=O,1.4
2,COc1cc(C)[nH]c(=O)c1CN1CCc2c(Cl)cc([C@@H](OC)C3COC3)c(Cl)c2C1=O,1.6
3,Cc1cc(C)c(CN2CCc3c(Cl)cc([C@@H](CO)[C@H]4CCCO4)c(Cl)c3C2=O)c(=O)[nH]1,2.5
4,Cc1cc(C)c(CN2CCc3c(Cl)cc([C@@H](CO)[C@@H]4CCOC4)c(Cl)c3C2=O)c(=O)[nH]1,2
5,Cc1cc(C)c(CN2CCc3c(Cl)cc([C@H](CO)[C@@H]4CCCO4)c(Cl)c3C2=O)c(=O)[nH]1,2.4
6,COc1cc(C)[nH]c(=O)c1CN1CCc2c(Cl)cc([C@@H](O)C3COC3)c(Cl)c2C1=O,1.3
7,Cc1cc(C)c(CN2CCc3c(Cl)cc([C@H](CO)[C@H]4CCOC4)c(Cl)c3C2=O)c(=O)[nH]1,2
8,Cc1cc(C)c(CN2CCc3c(Cl)cc([C@@H](C)CO)c(Cl)c3C2=O)c(=O)[nH]1,2.5
9,COc1cc(C)[nH]c(=O)c1CN1CCc2c(Cl)cc(-c3c(C)noc3C)c(Cl)c2C1=O,2.7
10,Cc1cc(C)c(CN2CCc3c(Cl)cc([C@H](CO)[C@H]4CCCO4)c(Cl)c3C2=O)c(=O)[nH]1,2.1
11,Cc1cc(C)c(CN2CCc3c(Cl)cc([C@@H](CO)[C@@H]4CCCO4)c(Cl)c3C2=O)c(=O)[nH]1,2.1

# Target: Histone-lysine N-methyltransferase EZH2 (Homo sapiens, UniProt Q15910)
# Experiment: Inhibition of EZH2 in human KARPAS422 cells assessed as reduction in H3K27me3 level after 72 hrs by ELISA
# Conditions: not given
# Histone-lysine N-methyltransferase EZH2 (Homo sapiens, UniProt Q15910), sequence (Q15910 whole entry): as the sequence (Q15910 whole entry Y641N) above, with N641Y counted along it
row,SMILES,IC50 [nM]
1,COc1cc(C)[nH]c(=O)c1CN1CCc2c(Cl)cc([C@H](O)C3COC3)c(Cl)c2C1=O,99
2,COc1cc(C)[nH]c(=O)c1CN1CCc2c(Cl)cc([C@@H](OC)C3COC3)c(Cl)c2C1=O,75
3,Cc1cc(C)c(CN2CCc3c(Cl)cc([C@@H](CO)[C@H]4CCCO4)c(Cl)c3C2=O)c(=O)[nH]1,1020
4,Cc1cc(C)c(CN2CCc3c(Cl)cc([C@@H](CO)[C@@H]4CCOC4)c(Cl)c3C2=O)c(=O)[nH]1,2910
5,Cc1cc(C)c(CN2CCc3c(Cl)cc([C@H](CO)[C@@H]4CCCO4)c(Cl)c3C2=O)c(=O)[nH]1,41
6,COc1cc(C)[nH]c(=O)c1CN1CCc2c(Cl)cc([C@@H](O)C3COC3)c(Cl)c2C1=O,> 32000
7,Cc1cc(C)c(CN2CCc3c(Cl)cc([C@H](CO)[C@H]4CCOC4)c(Cl)c3C2=O)c(=O)[nH]1,10
8,Cc1cc(C)c(CN2CCc3c(Cl)cc([C@@H](C)CO)c(Cl)c3C2=O)c(=O)[nH]1,1040
9,COc1cc(C)[nH]c(=O)c1CN1CCc2c(Cl)cc(-c3c(C)noc3C)c(Cl)c2C1=O,8
10,Cc1cc(C)c(CN2CCc3c(Cl)cc([C@H](CO)[C@H]4CCCO4)c(Cl)c3C2=O)c(=O)[nH]1,40
11,Cc1cc(C)c(CN2CCc3c(Cl)cc([C@@H](CO)[C@@H]4CCCO4)c(Cl)c3C2=O)c(=O)[nH]1,1570
